Measured values pooled from the literature.
Dipeptidyl peptidase 8: Dipeptidyl peptidase 8 (Homo sapiens, UniProt Q6V1X1)
TACR2: Substance-K receptor (TACR2, Homo sapiens, UniProt P21452)

CN(C)C(=O)COC(=O)Cc1ccc(OC(=O)c2ccc(NC(=N)N)cc2)cc1
inhibition (Dipeptidyl peptidase 8; enzyme activity; inhibitor; 10 µM): 8%

O=C(Nc1cccnn1)N1CCN([C@@H]2CCOc3cc(C(F)(F)F)ccc32)CC1
inhibition (Somatostatin receptor type 4 (SSTR4, Homo sapiens, UniProt P31391); ligand displacement; 20 µM): 29%

CCN(CC)CCCC[C@H](NC(=O)[C@H](CC(C)C)NC(=O)[C@H](C)NC(=O)[C@H](Cc1ccccc1)NC(=O)c1ccc(C(C)(C)C)cc1)C(=O)N[C@@H](CO)C(=O)OC
inhibition (TACR2; ligand displacement; radioligand; 10 µM): 75%

N#Cc1ccc(NCCNCC(=O)N2N=CCC2C#N)nc1 (stereo not shown)
inhibition (Dipeptidyl peptidase 8; enzyme activity; inhibitor; 100 µM): 81%

O=C(CCCCCCC(=O)Nc1ccccc1)NO
inhibition (Histone deacetylase 1 (HDAC1, Homo sapiens, UniProt Q13547); enzyme activity; inhibitor; 0.1 µM): 66.3%

C#Cc1n[nH]c2c(-c3cn([C@@H](C)c4ccccc4)c(=O)[nH]c3=O)cc(F)cc12
inhibition (Tyrosine-protein kinase Yes (YES1, Homo sapiens, UniProt P07947); enzyme activity; inhibitor; 0.1 µM): -3.5%

N=C(N)c1ccc2cc(OC(=O)c3ccc(N=C(N)N)cc3)ccc2c1
inhibition (Dipeptidyl peptidase 8; enzyme activity; inhibitor; 10 µM): 8%

Cn1cc(-c2cccc(N3CCc4c(sc5c4CC(C)(C)C5)C3=O)c2CO)cc(Nc2ccncn2)c1=O
inhibition (Testis-specific serine/threonine-protein kinase 2 (TSSK2, Homo sapiens, UniProt Q96PF2); enzyme activity; inhibitor; 1 µM): 2%

COc1cc(Nc2ncc(F)c(Nc3ccc4c(n3)NC(=O)C(C)(C)O4)n2)cc(OC)c1OC
inhibition (Cyclin-dependent kinase 11B (CDK11B, Homo sapiens, UniProt P21127); binding; competition with immobilised ligand; 10 µM): 0%

CN(CCN1CCC(OC(=O)Nc2ccccc2-c2ccccc2)CC1)C(=O)c1ccc(CN2CCC(C(N)=O)CC2)cc1
inhibition (TACR2; ligand displacement; radioligand; 1 µM): 1%

CCOC(=O)c1ccc(OC(=O)CCCCCNC(=N)N)cc1
inhibition (Dipeptidyl peptidase 8; enzyme activity; inhibitor; 10 µM): 13%

C#Cc1n[nH]c2c(-c3cn(C(C)c4ccccn4)c(=O)[nH]c3=O)cc(F)cc12 (stereo not shown)
inhibition (Glycogen synthase kinase-3 alpha (GSK3A, Homo sapiens, UniProt P49840); enzyme activity; inhibitor; 1 µM): 4.6%

c1ccc(C(NCCNC(c2ccccc2)c2ccccc2)c2ccccc2)cc1
inhibition (TACR2; cell-free assay; 10 µM): 40%

O=c1ccc2cc3ccoc3cc2o1
inhibition (Histone deacetylase 8 (HDAC8, Homo sapiens, UniProt Q9BY41); enzyme activity; inhibitor; 10 µM): 30.7%

C[C@H](C(=O)N[C@H]1COc2ccccc2[C@@H]1S(C)(=O)=O)c1ccc(F)cc1
inhibition (TACR2; cell-free assay; 10 µM): -21%

Cn1cc(-c2cc(F)cc(N3CCn4c(cc5c4CCCC5)C3=O)c2CO)cc(Nc2ccc(N3CCN(C4COC4)CC3)cn2)c1=O
inhibition (Protein kinase C alpha type (PRKCA, Homo sapiens, UniProt P17252); enzyme activity; inhibitor; 0.1 µM): -11%
